Test results taken from ChEMBL document CHEMBL1145983, “Novel indolyl aryl sulfones active against HIV-1 carrying NNRTI resistance mutations: synthesis and SAR studies” (J Med Chem, 2003).
pEC50: −log10 of the molar value.

Experiments:
MT4 = assay: Cytotoxicity, reducing the vaiability of mock-infected cells; format: functional; conditions: Homo sapiens
[1] = tested on: Human immunodeficiency virus 1; assay: Anti-HIV activity protecting MT-4 cells from HIV-1 induced cytopathogenicity; format: functional, organism-based; conditions: Human immunodeficiency virus 1, MT4
[2] = tested on: Human immunodeficiency virus 1; assay: Selectivity ratio of CC50/EC50; format: functional
Method in brief: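 Ratio of CC50 (MTT viability of mock-infected MT-4 cells) to EC50 (MTT-based 50% protection of HIV-1-infected MT-4 cells from cytopathicity), both determined in parallel.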

Compound	pEC50 [1]	CC50 (MT4)	Selectivity index [2]
CC(C)OC(=O)c1cn(S(=O)(=O)c2ccccc2)c2ccccc12	< 4.27	54 µM	
CCOC(=O)c1cn(S(=O)(=O)c2ccccc2)c2ccccc12	< 4.49	32 µM	
NC(=O)c1cc2cc(Cl)ccc2n1S(=O)(=O)c1ccccc1	4.18	> 200 µM	>3
O=S(=O)(c1ccccc1)n1ccc2cc(Cl)ccc21	< 4.12	75 µM	
CC(C)OC(=O)c1cn(S(=O)(=O)c2ccccc2)c2ccc(Cl)cc12	< 3.70	> 200 µM	
NC(=O)c1cn(S(=O)(=O)c2ccccc2)c2ccc(Cl)cc12	< 3.70	200 µM	
CCOC(=O)c1[nH]c2ccccc2c1S(=O)(=O)c1ccccc1	5.43	157 µM	42
CCOC(=O)c1cc2ccccc2n1S(=O)(=O)c1ccccc1[N+](=O)[O-]	< 3.70	> 200 µM	
CCOC(=O)c1[nH]c2ccccc2c1Sc1ccccc1	< 3.70	> 200 µM	
NNC(=O)c1[nH]c2ccc(Cl)cc2c1Sc1cc(Cl)ccc1N	< 4.89	13 µM	
CCOC(=O)c1[nH]c2ccccc2c1Sc1cc(Cl)ccc1N	< 3.70	> 200 µM	
NNC(=O)c1[nH]c2ccc(Cl)cc2c1Sc1ccc(F)cc1	5.30	66 µM	13
NC(=O)c1cn(S(=O)(=O)c2ccccc2)c2ccccc12	< 4.49	32 µM	
NNC(=O)c1[nH]c2ccc(Cl)cc2c1Sc1ccc(Cl)cc1	5.00	30 µM	3
NC(=O)c1[nH]c2ccccc2c1Sc1cc(Cl)ccc1N	5.05	20 µM	2.2
NNC(=O)c1[nH]c2ccc(Cl)cc2c1S(=O)(=O)c1ccccc1	8.00	> 200 µM	>20000
CC(C)(C)c1ccc(Sc2c(C(N)=O)[nH]c3ccc(Cl)cc23)cc1	5.10	45 µM	6
CCOC(=O)c1cc2cc(Cl)ccc2n1S(=O)(=O)c1ccc(Cl)cc1	< 3.70	> 200 µM	
O=S(=O)(c1ccccc1)n1ccc2ccccc21	< 3.82	150 µM	
CCOC(=O)c1cc2ccccc2n1S(=O)(=O)c1cc(Cl)ccc1[N+](=O)[O-]	< 4.00	> 100 µM	
NNC(=O)c1cc2ccccc2n1S(=O)(=O)c1ccccc1	< 3.70	> 200 µM	
CCOC(=O)c1cn(S(=O)(=O)c2ccccc2)c2ccc(Cl)cc12	< 4.38	42 µM	
CCOC(=O)c1[nH]c2ccc(Cl)cc2c1S(=O)(=O)c1ccccc1N	< 3.70	> 200 µM	
CCOC(=O)c1cc2cc(Cl)ccc2n1S(=O)(=O)c1ccccc1	< 3.70	> 200 µM	
NC(=O)c1cc2ccccc2n1S(=O)(=O)c1ccccc1	4.82	> 200 µM	
CCOC(=O)c1cc2cc(Cl)ccc2n1S(=O)(=O)c1cc(Cl)ccc1[N+](=O)[O-]	< 4.51	31 µM	
Cc1ccc(Sc2c(C(N)=O)[nH]c3ccc(Cl)cc23)cc1	< 6.35	0.45 µM	
CCOC(=O)c1cc2ccccc2n1S(=O)(=O)c1ccccc1	< 3.70	> 200 µM	

The next lines start with results.

pEC50 [1]	Compound	CC50 (MT4)	Selectivity index [2]
7.96	NC(=O)c1[nH]c2ccc(Cl)cc2c1S(=O)(=O)c1ccc(Cl)cc1	> 200 µM	>18182
7.70	NC(=O)c1[nH]c2ccc(Cl)cc2c1Sc1ccccc1	9 µM	450
7.60	Cc1cc(C)cc(S(=O)(=O)c2c(C(N)=O)[nH]c3ccc(C(C)O)cc23)c1 (stereo unspecified)	> 200 µM	>8000
6.52	NNC(=O)c1[nH]c2ccc(Cl)cc2c1S(=O)(=O)c1cc(Cl)ccc1N	19 µM	63
6.52	NC(=O)c1[nH]c2ccccc2c1S(=O)(=O)c1cc(Cl)ccc1N	3.5 µM	11.7
5.60	CCOC(=O)c1[nH]c2ccccc2c1S(=O)(=O)c1cc(Cl)ccc1N	> 200 µM	>91
5.80	NC(=O)c1[nH]c2ccc(Cl)cc2c1Sc1cc(Cl)ccc1N	33 µM	20
7.40	NC(=O)c1[nH]c2ccc(Cl)cc2c1S(=O)(=O)c1cc(Cl)ccc1N	4.6 µM	115
8.22	Cc1cc(C)cc(Sc2c(C(N)=O)[nH]c3ccc(Cl)cc23)c1	0.7 µM	117
5.85	NC(=O)c1[nH]c2ccccc2c1Sc1ccccc1	14 µM	10
5.51	NC(=O)c1[nH]c2ccc(Cl)cc2c1Sc1ccc(Cl)cc1	13 µM	4
7.10	CC(C)c1ccc(S(=O)(=O)c2c(C(N)=O)[nH]c3ccc(Cl)cc23)cc1	> 200 µM	>2500
7.30	Cc1ccc(S(=O)(=O)c2c(C(=O)NN)[nH]c3ccc(Cl)cc23)cc1	> 200 µM	>4000
6.74	NC(=O)c1[nH]c2ccccc2c1S(=O)(=O)c1ccccc1	> 200 µM	> 1110
6.70	NNC(=O)c1[nH]c2ccc(Cl)cc2c1S(=O)(=O)c1ccc(Cl)cc1	> 200 µM	>1000
6.30	NNC(=O)c1[nH]c2ccccc2c1S(=O)(=O)c1ccccc1	133 µM	266

pEC50 [1]	Compound	CC50 (MT4)	Selectivity index [2]
7.00	NC(=O)c1[nH]c2ccc(Cl)cc2c1S(=O)(=O)c1c(Cl)cccc1Cl	40 µM	400
7.00	Cc1cc(C)cc(S(=O)(=O)c2c(C(=O)NN)[nH]c3ccc(Cl)cc23)c1	> 200 µM	>2000
7.85	NC(=O)c1[nH]c2ccc(Cl)cc2c1S(=O)(=O)c1ccc(F)cc1	17 µM	1214
5.82	Cc1ccc(Sc2c(C(=O)NN)[nH]c3ccc(Cl)cc23)cc1	129 µM	86
5.74	CCOC(=O)c1cc2ccccc2n1S(=O)(=O)c1cc(Cl)ccc1N	50 µM	28
8.70	Cc1cc(C)cc(S(=O)(=O)c2c(C(N)=O)[nH]c3ccc(Br)cc23)c1	18 µM	9000
6.52	Cc1ccccc1Sc1c(C(N)=O)[nH]c2ccc(Cl)cc12	26 µM	87
5.85	NC(=O)c1[nH]c2ccc(Cl)cc2c1Sc1ccc(F)cc1	13 µM	9
5.72	CC(C)c1ccc(Sc2c(C(N)=O)[nH]c3ccc(Cl)cc23)cc1	52 µM	27
5.72	CCOC(=O)c1[nH]c2ccc(Cl)cc2c1S(=O)(=O)c1cc(Cl)ccc1N	> 200 µM	105
7.82	CC(=O)c1ccc2[nH]c(C(N)=O)c(S(=O)(=O)c3cc(C)cc(C)c3)c2c1	> 200 µM	> 13300
5.64	CCOC(=O)c1[nH]c2ccc(Cl)cc2c1Sc1ccccc1N	> 200 µM	>87
5.60	CCOC(=O)c1[nH]c2ccc(Cl)cc2c1Sc1cc(Cl)ccc1N	> 200 µM	>80
6.89	CC(C)(C)c1ccc(S(=O)(=O)c2c(C(N)=O)[nH]c3ccc(Cl)cc23)cc1	26 µM	200
5.92	NC(=O)c1[nH]c2ccc(Cl)cc2c1Sc1c(Cl)cccc1Cl	61 µM	51
